Assay results taken from paper PMC11463018 (Journal of Enzyme Inhibition and Medicinal Chemistry, 2024).

Legend:
JAK1 = JAK1 (Homo sapiens, UniProt P23458); experiment: Kinase inhibition assay; assay type: biochemical
HDAC2 = HDAC2 (Homo sapiens, UniProt Q92769); experiment: In vitro HDAC enzyme assay; assay type: biochemical
HDAC4 = HDAC4 (Homo sapiens, UniProt P56524); experiment: In vitro HDAC enzyme assay; assay type: biochemical
HDAC5 = HDAC5 (Homo sapiens, UniProt Q9UQL6); experiment: In vitro HDAC enzyme assay; assay type: biochemical
Sequence of HDAC5 (Q9UQL6 whole entry): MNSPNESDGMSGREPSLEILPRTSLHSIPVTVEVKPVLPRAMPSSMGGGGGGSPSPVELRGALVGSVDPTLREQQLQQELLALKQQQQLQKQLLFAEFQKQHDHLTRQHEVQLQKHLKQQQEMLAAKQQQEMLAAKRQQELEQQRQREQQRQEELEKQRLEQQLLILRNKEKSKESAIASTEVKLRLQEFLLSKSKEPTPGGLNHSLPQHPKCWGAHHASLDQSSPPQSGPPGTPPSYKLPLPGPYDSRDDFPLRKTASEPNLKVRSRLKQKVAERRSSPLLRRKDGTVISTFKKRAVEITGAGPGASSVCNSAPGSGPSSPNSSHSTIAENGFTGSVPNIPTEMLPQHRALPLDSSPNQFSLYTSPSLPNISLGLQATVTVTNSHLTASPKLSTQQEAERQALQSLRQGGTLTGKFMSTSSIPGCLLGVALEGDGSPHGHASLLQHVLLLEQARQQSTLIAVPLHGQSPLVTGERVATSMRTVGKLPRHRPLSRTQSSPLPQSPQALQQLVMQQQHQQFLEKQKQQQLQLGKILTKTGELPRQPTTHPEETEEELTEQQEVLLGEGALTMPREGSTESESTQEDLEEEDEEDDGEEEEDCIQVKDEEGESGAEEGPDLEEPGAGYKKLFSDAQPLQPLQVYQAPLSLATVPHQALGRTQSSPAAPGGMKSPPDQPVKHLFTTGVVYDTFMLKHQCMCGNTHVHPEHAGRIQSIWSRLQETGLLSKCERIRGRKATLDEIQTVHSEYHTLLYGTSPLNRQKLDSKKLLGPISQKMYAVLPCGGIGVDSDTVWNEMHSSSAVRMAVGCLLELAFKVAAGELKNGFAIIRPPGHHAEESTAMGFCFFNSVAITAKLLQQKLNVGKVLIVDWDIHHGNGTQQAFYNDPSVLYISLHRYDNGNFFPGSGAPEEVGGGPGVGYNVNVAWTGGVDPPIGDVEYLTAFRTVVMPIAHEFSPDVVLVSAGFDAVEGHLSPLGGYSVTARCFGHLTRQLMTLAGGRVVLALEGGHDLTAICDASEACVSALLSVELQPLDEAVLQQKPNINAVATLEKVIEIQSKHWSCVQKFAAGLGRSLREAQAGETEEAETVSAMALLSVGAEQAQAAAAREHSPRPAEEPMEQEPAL

HDAC8 = HDAC8 (Homo sapiens, UniProt Q9BY41); experiment: In vitro HDAC enzyme assay; assay type: biochemical
Sequence of HDAC8 (Q9BY41 whole entry): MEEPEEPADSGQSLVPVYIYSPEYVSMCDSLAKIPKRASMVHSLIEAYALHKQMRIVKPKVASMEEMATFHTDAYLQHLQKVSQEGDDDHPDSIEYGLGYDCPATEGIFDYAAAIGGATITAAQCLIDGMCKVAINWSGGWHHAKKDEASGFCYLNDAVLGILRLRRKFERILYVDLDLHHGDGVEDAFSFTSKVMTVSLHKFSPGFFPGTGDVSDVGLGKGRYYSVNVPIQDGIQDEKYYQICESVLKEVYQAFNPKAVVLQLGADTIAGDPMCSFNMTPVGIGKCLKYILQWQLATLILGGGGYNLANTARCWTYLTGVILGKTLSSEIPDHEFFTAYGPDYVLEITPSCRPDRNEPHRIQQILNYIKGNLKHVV

HDAC11 = HDAC11 (Homo sapiens, UniProt Q96DB2); experiment: In vitro HDAC enzyme assay; assay type: biochemical
Sequence of HDAC11 (Q96DB2 whole entry): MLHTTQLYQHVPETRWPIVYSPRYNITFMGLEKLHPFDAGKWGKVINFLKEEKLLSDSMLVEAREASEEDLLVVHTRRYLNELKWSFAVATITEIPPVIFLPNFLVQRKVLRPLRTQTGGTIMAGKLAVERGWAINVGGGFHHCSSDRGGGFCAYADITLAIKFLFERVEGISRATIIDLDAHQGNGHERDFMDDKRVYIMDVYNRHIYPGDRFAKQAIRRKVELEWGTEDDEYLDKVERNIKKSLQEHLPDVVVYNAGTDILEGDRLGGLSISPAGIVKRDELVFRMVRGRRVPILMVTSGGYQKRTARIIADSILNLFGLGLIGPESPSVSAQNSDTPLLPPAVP

RPMI-8226 = experiment: cells; assay type: cell-based; settings: Homo sapiens, RPMI-8226, read-out: Antiproliferative effect IC50, RPMI-8226
[1] = Microsomal stability assay; assay type: in vitro ADME; settings: human, human liver microsomes, pH 7.4
Outline: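 Human liver microsomes at 0.8 mg/mL, with magnesium chloride and potassium phosphate buffer (pH 7.4), incubated with test compound at 0.5 μM. Mix prewarmed 5 min at 37 °C, then started with NADPH. Stopped at 0, 5, 10, 15, 30, 60 or 90 min with ice-cold ethyl acetate, spun 4000 rpm for 10 min at 4 °C. Supernatant analysed by LC-MS/MS and half-life determined.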

SR = experiment: NCI-60 screening, SR; assay type: cell-based; settings: Homo sapiens, read-out: GI50, SR
A549/ATCC = experiment: NCI-60 screening, A549/ATCC; assay type: cell-based; settings: Homo sapiens, A549, read-out: GI50, A549/ATCC
EKVX = experiment: NCI-60 screening, EKVX; assay type: cell-based; settings: Homo sapiens, read-out: GI50, EKVX
HCT-116 = experiment: NCI-60 screening, HCT-116; assay type: cell-based; settings: Homo sapiens, HCT-116, read-out: GI50, HCT-116
HCT-15 = experiment: NCI-60 screening, HCT-15; assay type: cell-based; settings: Homo sapiens, HCT-15, read-out: GI50, HCT-15
M14 = experiment: NCI-60 screening, M14; assay type: cell-based; settings: Homo sapiens, M14, read-out: GI50, M14
SK-MEL-28 = experiment: NCI-60 screening, SK-MEL-28; assay type: cell-based; settings: Homo sapiens, SK-MEL-28, read-out: GI50, SK-MEL-28
SK-MEL-5 = experiment: NCI-60 screening, SK-MEL-5; assay type: cell-based; settings: Homo sapiens, SK-MEL-5, read-out: GI50, SK-MEL-5
OVCAR-3 = experiment: NCI-60 screening, OVCAR-3; assay type: cell-based; settings: Homo sapiens, OVCAR-3, read-out: GI50, OVCAR-3
MDA-MB-231/ATCC = experiment: NCI-60 screening, MDA-MB-231/ATCC; assay type: cell-based; settings: Homo sapiens, MDA-MB-231, read-out: GI50, MDA-MB-231/ATCC

Sequence of HDAC4 (P56524 whole entry): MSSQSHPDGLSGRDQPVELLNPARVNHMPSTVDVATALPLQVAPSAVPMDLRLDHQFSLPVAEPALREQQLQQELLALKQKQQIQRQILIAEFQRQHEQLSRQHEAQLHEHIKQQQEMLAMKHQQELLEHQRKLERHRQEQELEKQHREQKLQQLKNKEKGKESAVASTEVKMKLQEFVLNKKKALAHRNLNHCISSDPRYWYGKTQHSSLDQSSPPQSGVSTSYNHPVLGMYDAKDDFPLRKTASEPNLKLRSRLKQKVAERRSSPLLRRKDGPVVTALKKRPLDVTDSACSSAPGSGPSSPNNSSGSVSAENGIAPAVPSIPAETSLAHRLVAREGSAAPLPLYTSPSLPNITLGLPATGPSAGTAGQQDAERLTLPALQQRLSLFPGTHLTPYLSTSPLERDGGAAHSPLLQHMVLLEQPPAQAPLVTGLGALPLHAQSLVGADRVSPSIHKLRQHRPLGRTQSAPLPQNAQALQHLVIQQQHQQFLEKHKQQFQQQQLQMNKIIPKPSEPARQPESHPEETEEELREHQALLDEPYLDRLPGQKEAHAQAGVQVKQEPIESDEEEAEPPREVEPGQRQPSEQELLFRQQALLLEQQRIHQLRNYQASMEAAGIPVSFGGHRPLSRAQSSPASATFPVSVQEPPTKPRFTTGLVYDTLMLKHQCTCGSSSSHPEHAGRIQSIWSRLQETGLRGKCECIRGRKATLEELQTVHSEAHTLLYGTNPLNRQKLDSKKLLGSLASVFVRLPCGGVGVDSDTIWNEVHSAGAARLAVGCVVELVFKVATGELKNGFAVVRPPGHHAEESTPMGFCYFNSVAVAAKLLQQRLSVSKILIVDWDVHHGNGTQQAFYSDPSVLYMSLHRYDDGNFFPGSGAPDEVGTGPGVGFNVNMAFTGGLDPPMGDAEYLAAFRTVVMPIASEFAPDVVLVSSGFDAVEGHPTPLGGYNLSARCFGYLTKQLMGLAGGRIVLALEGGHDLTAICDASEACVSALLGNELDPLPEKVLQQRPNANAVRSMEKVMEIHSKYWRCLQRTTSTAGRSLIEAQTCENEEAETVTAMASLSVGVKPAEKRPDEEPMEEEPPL
Sequence of HDAC2 (Q92769 whole entry): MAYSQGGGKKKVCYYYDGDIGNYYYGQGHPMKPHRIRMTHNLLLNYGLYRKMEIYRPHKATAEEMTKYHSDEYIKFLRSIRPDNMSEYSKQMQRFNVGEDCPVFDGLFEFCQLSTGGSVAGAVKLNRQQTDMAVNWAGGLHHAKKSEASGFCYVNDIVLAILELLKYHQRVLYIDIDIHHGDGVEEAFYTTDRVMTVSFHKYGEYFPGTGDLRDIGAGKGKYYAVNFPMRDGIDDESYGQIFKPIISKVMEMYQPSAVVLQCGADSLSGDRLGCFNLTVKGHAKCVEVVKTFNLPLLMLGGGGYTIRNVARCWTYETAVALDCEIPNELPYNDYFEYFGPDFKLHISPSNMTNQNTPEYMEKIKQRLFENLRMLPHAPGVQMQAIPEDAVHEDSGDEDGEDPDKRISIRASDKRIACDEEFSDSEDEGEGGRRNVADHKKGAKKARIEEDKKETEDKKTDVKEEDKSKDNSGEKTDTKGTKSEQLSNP
Sequence of JAK1 (P23458 whole entry): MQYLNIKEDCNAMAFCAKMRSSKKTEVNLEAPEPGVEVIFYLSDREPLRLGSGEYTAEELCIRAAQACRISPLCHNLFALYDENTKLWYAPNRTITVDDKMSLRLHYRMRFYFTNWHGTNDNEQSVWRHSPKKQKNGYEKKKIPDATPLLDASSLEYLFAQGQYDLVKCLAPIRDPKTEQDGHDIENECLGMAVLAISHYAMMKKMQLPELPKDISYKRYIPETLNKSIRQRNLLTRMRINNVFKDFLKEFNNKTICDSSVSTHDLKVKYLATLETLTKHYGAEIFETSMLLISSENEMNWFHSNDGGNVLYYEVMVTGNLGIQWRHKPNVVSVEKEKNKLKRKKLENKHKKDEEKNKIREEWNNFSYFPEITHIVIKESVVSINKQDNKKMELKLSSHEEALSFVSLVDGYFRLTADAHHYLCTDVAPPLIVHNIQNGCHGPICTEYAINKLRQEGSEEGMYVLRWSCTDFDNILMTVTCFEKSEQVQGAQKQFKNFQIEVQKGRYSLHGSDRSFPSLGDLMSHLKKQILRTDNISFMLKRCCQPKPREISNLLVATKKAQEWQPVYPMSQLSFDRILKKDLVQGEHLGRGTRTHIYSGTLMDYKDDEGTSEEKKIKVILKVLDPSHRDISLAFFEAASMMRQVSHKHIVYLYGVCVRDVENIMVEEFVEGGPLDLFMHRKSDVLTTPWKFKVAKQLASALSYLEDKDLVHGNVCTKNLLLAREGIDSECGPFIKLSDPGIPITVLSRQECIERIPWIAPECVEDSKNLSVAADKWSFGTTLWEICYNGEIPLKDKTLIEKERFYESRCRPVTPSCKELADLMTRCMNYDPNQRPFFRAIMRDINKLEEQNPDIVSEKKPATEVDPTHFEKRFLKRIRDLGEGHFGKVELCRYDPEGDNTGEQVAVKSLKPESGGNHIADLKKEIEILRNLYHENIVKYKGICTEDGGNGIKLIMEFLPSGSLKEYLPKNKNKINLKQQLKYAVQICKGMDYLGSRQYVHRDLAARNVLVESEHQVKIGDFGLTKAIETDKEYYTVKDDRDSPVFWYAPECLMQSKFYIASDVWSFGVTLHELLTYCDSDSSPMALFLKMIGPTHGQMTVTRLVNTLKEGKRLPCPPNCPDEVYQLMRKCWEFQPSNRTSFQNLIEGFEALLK

IC50 (JAK1): 165 ± 13 nM
IC50 (HDAC2): 36.5 ± 0.95 nM
Fold weaker on HDAC2 than HDAC6 (HDAC2; IC50 HDAC2 vs HDAC6): ~8.5 fold
IC50 (HDAC4): > 50000 nM
HDAC4 IC50 (HDAC4; duplicate, SD <15%): no activity
IC50 (HDAC5): > 50000 nM
HDAC5 IC50 (HDAC5; duplicate, SD <15%): no activity
IC50 (HDAC8): 640 ± 28.3 nM
IC50 (HDAC11): 1400 ± 102 nM
IC50 (RPMI-8226): 120 ± 10 nM
half-life at 0.5 μM [1]: 14.5 h
SMILES: O=C(NO)c1ccc(CNc2nc3cccc(-c4ccc5c(c4)OCO5)n3n2)cc1 [Compound 19, 4-(((5-(Benzo[d][1, 3]dioxol-5-yl)-[1,2, 4]triazolo[1,5-a]pyridin-2-yl)amino)methyl)-N-hydroxybenzamide]
GI50 (SR): 100 nM
GI50 (A549/ATCC): 890 nM
GI50 (EKVX): 780 nM
GI50 (HCT-116): 440 nM
GI50 (HCT-15): 690 nM
GI50 (M14): 550 nM
GI50 (SK-MEL-28): 480 nM
GI50 (SK-MEL-5): 550 nM
GI50 (OVCAR-3): 420 nM
GI50 (MDA-MB-231/ATCC): 690 nM
